Measured values: ChEMBL document CHEMBL1124223, “1-Substituted 7-[3-[(ethylamino)methyl]-1-pyrrolidinyl]-6,8- difluoro-1,4-dihydro-4-oxo-3-quinolinecarboxylic acids. New quantitative structure-activity relationships at N1 for the quinolone antibacterials” (1988)
Values after ≈ are worked out from the molar mass of the structure shown.

Key:
[1] = tested on: Escherichia coli; experiment: Minimum inhibitory concentration against Escherichia coli (H560); type: functional
Procedure, shortened: (§1)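 MICs were determined by standard microtitration against a panel of 11 bacterial strains. Aqueous stock solutions were prepared with 0.1 N sodium or potassium hydroxide.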

[2] = tested on: Escherichia coli; experiment: Minimum inhibitory concentration against Escherichia coli (vogel); type: functional; procedure, shortened: as §1
[3] = tested on: Enterobacter cloacae; experiment: Minimum inhibitory concentration against Enterobacter cloacae. (MA2446).; type: functional
[4] = molecular target: DNA gyrase (Escherichia coli) (UniProt P0AES6+P0AES4); experiment: Concentration required for 50% inhibition of gyrase.; type: protein-complex assay
Procedure, shortened: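 DNA gyrase inhibition: the drug concentration (µg/mL) giving 50% inhibition (I50) was recorded, along with the lowest concentration inducing gyrase-mediated DNA cleavage. Data come from duplicate experiments with ±50% reproducibility.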

[5] = tested on: Klebsiella pneumoniae; experiment: Minimum inhibitory concentration against Klebsiella pneumoniae (MGH-2); type: functional; procedure, shortened: as §1
[6] = tested on: Pseudomonas aeruginosa; experiment: Minimum inhibitory concentration against Pseudomonas aeruginosa. (UI-18); type: functional; procedure, shortened: as §1
[7] = tested on: Providencia rettgeri; experiment: Minimum inhibitory concentration against Providencia rettgeri. (M1771); type: functional; procedure, shortened: as §1
[8] = tested on: Streptococcus pyogenes; experiment: Minimum inhibitory concentration against Streptococcus pyogenes (C203).; type: functional; procedure, shortened: as §1
[9] = tested on: Staphylococcus aureus; experiment: Minimum inhibitory concentration against Staphylococcus aureus (H-228).; type: functional; procedure, shortened: as §1
[10] = tested on: Staphylococcus aureus; experiment: Minimum inhibitory concentration against Staphylococcus aureus (UC76).; type: functional; procedure, shortened: as §1
[11] = tested on: Streptococcus pneumoniae; experiment: Minimum inhibitory concentration against Streptococcus pneumoniae (SV-1).; type: functional; procedure, shortened: as §1
[12] = tested on: Enterobacter; experiment: Minimum inhibitory concentration against gram-negative enterobacteriaceae.; type: functional
Procedure, shortened: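 This value is the geometric mean of microtitration MICs for the Gram-negative Enterobacteriaceae strains in the 11-organism panel. Aqueous stocks were prepared in 0.1 N sodium or potassium hydroxide.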

[13] = tested on: Enterococcus faecalis; experiment: Minimum inhibitory concentration against Streptococcus faecalis (MGH-2).; type: functional; procedure, shortened: as §1

| MIC [1] [µg/mL] | MIC [2] [µg/mL] | MIC [3] [µg/mL] | IC50 [4] [µg/mL] | MIC [5] [µg/mL] | MIC [6] [µg/mL] | MIC [7] [µg/mL] | MIC [8] [µg/mL] | MIC [9] [µg/mL] | MIC [10] [µg/mL] | MIC [11] [µg/mL] | MIC [12] [µg/mL] | MIC [13] [µg/mL] | Compound |
| --- | --- | --- | --- | --- | --- | --- | --- | --- | --- | --- | --- | --- | --- |
| 0.1 (≈ 0.247 µM) | 0.2 (≈ 0.493 µM) | 0.4 (≈ 0.987 µM) | 26 (≈ 64.1 µM) | 0.4 (≈ 0.987 µM) | 3.1 (≈ 7.65 µM) | 3.1 (≈ 7.65 µM) | 0.2 (≈ 0.493 µM) | 0.1 (≈ 0.247 µM) | 0.05 (≈ 0.123 µM) | 0.1 (≈ 0.247 µM) | 0.4 (≈ 0.987 µM) | 0.2 (≈ 0.493 µM) | CCNCC1CCN(c2c(F)cc3c(=O)c(C(=O)O)cn(C4CCC4)c3c2F)C1 (stereo unspecified) |
| 0.1 (≈ 0.265 µM) | 0.2 (≈ 0.53 µM) | 0.2 (≈ 0.53 µM) | 2.9 (≈ 7.68 µM) | 0.4 (≈ 1.06 µM) | 1.6 (≈ 4.24 µM) | 1.6 (≈ 4.24 µM) | 0.1 (≈ 0.265 µM) | 0.4 (≈ 1.06 µM) | 0.1 (≈ 0.265 µM) | 0.2 (≈ 0.53 µM) | 0.3 (≈ 0.795 µM) | 0.4 (≈ 1.06 µM) | C=Cn1cc(C(=O)O)c(=O)c2cc(F)c(N3CCC(CNCC)C3)c(F)c21 (stereo unspecified) |
| 0.8 (≈ 1.97 µM) | 0.8 (≈ 1.97 µM) | 3.1 (≈ 7.65 µM) | 30 (≈ 74 µM) | 1.6 (≈ 3.95 µM) | 25 (≈ 61.7 µM) | 12.5 (≈ 30.8 µM) | 0.4 (≈ 0.987 µM) | 0.2 (≈ 0.493 µM) | 0.1 (≈ 0.247 µM) | 0.8 (≈ 1.97 µM) | 2.09 (≈ 5.15 µM) | 0.8 (≈ 1.97 µM) | CCNCC1CCN(c2c(F)cc3c(=O)c(C(=O)O)cn(CC4CC4)c3c2F)C1 (stereo unspecified) |
| 3.1 (≈ 7.14 µM) | 1.6 (≈ 3.68 µM) | 1.6 (≈ 3.68 µM) | 30 (≈ 69 µM) | 3.1 (≈ 7.14 µM) | 25 (≈ 57.5 µM) | 12.5 (≈ 28.8 µM) | 6.3 (≈ 14.5 µM) | 25 (≈ 57.5 µM) | 1.6 (≈ 3.68 µM) | 12.5 (≈ 28.8 µM) | 3.14 (≈ 7.23 µM) | 6.3 (≈ 14.5 µM) | CCNCC1CCN(c2c(F)cc3c(=O)c(C(=O)O)cn(-c4nccs4)c3c2F)C1 (stereo unspecified) |
| 3.1 (≈ 7.15 µM) | 6.3 (≈ 14.5 µM) | 25 (≈ 57.7 µM) | 30 (≈ 69.2 µM) | 12.5 (≈ 28.8 µM) | > 100 | > 100 | 6.3 (≈ 14.5 µM) | 6.3 (≈ 14.5 µM) | 3.1 (≈ 7.15 µM) | 3.1 (≈ 7.15 µM) | 16.5 (≈ 38.1 µM) | 6.3 (≈ 14.5 µM) | CCNCC1CCN(c2c(F)cc3c(=O)c(C(=O)O)cn(C4CCCCC4)c3c2F)C1 (stereo unspecified) |
| 0.8 (≈ 1.97 µM) | 0.8 (≈ 1.97 µM) | 1.6 (≈ 3.95 µM) | 13 (≈ 32.1 µM) | 1.6 (≈ 3.95 µM) | 6.3 (≈ 15.5 µM) | 6.3 (≈ 15.5 µM) | 0.8 (≈ 1.97 µM) | 0.8 (≈ 1.97 µM) | 0.2 (≈ 0.493 µM) | 0.8 (≈ 1.97 µM) | 1.59 (≈ 3.92 µM) | 0.4 (≈ 0.987 µM) | CCNCC1CCN(c2c(F)cc3c(=O)c(C(=O)O)cn(C4CC4C)c3c2F)C1 (stereo unspecified) |
| 0.1 (≈ 0.224 µM) | 0.8 (≈ 1.8 µM) | 0.8 (≈ 1.8 µM) | 14 (≈ 31.4 µM) | 1.6 (≈ 3.59 µM) | 1.6 (≈ 3.59 µM) | 1.6 (≈ 3.59 µM) | 0.4 (≈ 0.898 µM) | 0.1 (≈ 0.224 µM) | 0.2 (≈ 0.449 µM) | 0.4 (≈ 0.898 µM) | 0.7 (≈ 1.57 µM) | 0.2 (≈ 0.449 µM) | CCNCC1CCN(c2c(F)cc3c(=O)c(C(=O)O)cn(-c4ccc(F)cc4)c3c2F)C1 (stereo unspecified) |
| 0.1 (≈ 0.252 µM) | 0.1 (≈ 0.252 µM) | 0.2 (≈ 0.503 µM) | 7.5 (≈ 18.9 µM) | 0.4 (≈ 1.01 µM) | 1.6 (≈ 4.03 µM) | 0.8 (≈ 2.01 µM) | 0.1 (≈ 0.252 µM) | 0.4 (≈ 1.01 µM) | 0.1 (≈ 0.252 µM) | 0.1 (≈ 0.252 µM) | 0.23 (≈ 0.579 µM) | 0.2 (≈ 0.503 µM) | CCNCC1CCN(c2c(F)cc3c(=O)c(C(=O)O)cn(CCF)c3c2F)C1 (stereo unspecified) |
| 0.8 (≈ 1.91 µM) | 3.1 (≈ 7.39 µM) | 6.3 (≈ 15 µM) | 28 (≈ 66.8 µM) | 3.1 (≈ 7.39 µM) | 12.5 (≈ 29.8 µM) | 12.5 (≈ 29.8 µM) | 0.4 (≈ 0.954 µM) | 0.4 (≈ 0.954 µM) | 0.1 (≈ 0.238 µM) | 0.2 (≈ 0.477 µM) | 3.6 (≈ 8.58 µM) | 0.4 (≈ 0.954 µM) | CCNCC1CCN(c2c(F)cc3c(=O)c(C(=O)O)cn(C4CCCC4)c3c2F)C1 (stereo unspecified) |
| 0.8 (≈ 1.87 µM) | 1.6 (≈ 3.74 µM) | 1.6 (≈ 3.74 µM) | 29 (≈ 67.8 µM) | 1.6 (≈ 3.74 µM) | 6.3 (≈ 14.7 µM) | 6.3 (≈ 14.7 µM) | 1.6 (≈ 3.74 µM) | 0.8 (≈ 1.87 µM) | 0.2 (≈ 0.468 µM) | 1.6 (≈ 3.74 µM) | 1.83 (≈ 4.28 µM) | 0.8 (≈ 1.87 µM) | CCNCC1CCN(c2c(F)cc3c(=O)c(C(=O)O)cn(-c4ccccc4)c3c2F)C1 (stereo unspecified) |
| 1.6 (≈ 3.95 µM) | 0.8 (≈ 1.97 µM) | 3.1 (≈ 7.65 µM) | 6.3 (≈ 15.5 µM) | 0.8 (≈ 1.97 µM) | 3.1 (≈ 7.65 µM) | 1.6 (≈ 3.95 µM) | 0.8 (≈ 1.97 µM) | 0.4 (≈ 0.987 µM) | 0.1 (≈ 0.247 µM) | 0.8 (≈ 1.97 µM) | 1.38 (≈ 3.4 µM) | 0.2 (≈ 0.493 µM) | CCNCC1CCN(c2c(F)cc3c(=O)c(C(=O)O)cn(C4(C)CC4)c3c2F)C1 (stereo unspecified) |
| 0.025 (≈ 0.0748 µM) | 0.1 (≈ 0.299 µM) |  |  | 0.2 (≈ 0.598 µM) | 0.8 (≈ 2.39 µM) | 0.2 (≈ 0.598 µM) | 12.5 (≈ 37.4 µM) | 1.6 (≈ 4.79 µM) | 0.4 (≈ 1.2 µM) | 12.5 (≈ 37.4 µM) | 0.1 (≈ 0.299 µM) | 3.1 (≈ 9.27 µM) | CNn1cc(C(=O)O)c(=O)c2cc(F)c(N3CCN(C)CC3)cc21 [AMIFLOXACIN] |
| 0.1 (≈ 0.271 µM) | 0.2 (≈ 0.542 µM) | 0.2 (≈ 0.542 µM) |  | 0.2 (≈ 0.542 µM) | 1.6 (≈ 4.33 µM) | 0.4 (≈ 1.08 µM) | 6.3 (≈ 17.1 µM) | 0.8 (≈ 2.17 µM) | 0.2 (≈ 0.542 µM) | 6.3 (≈ 17.1 µM) | 0.2 (≈ 0.542 µM) | 3.1 (≈ 8.39 µM) | CN1CCN(c2c(F)cc3c(=O)c(C(=O)O)cn(CCF)c3c2F)CC1 [FLEROXACIN] |
